tested on: Leishmania donovani; assay: (§1) Percent decrease in viable parasitesrelative to the control; assay type: functional; conditions: not given; call rule not given here
Method in brief: (§2)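 Single concentration of 30 μM in the intracellular amastigote macrophage assays. Inhibition is expressed as the percent decrease in viable parasites relative to untreated control.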

Compound | Inhibition
CCCCOC(=O)C(CCC(=O)NC(CSc1ccc([N+](=O)[O-])cc1[N+](=O)[O-])C(=O)NCC(=O)O)NC(=O)OCc1ccccc1 (centres undefined) | 12%
CCCCCCCCOC(=O)CNC(=O)C(CSc1ccc([N+](=O)[O-])cc1[N+](=O)[O-])NC(=O)CCC(NC(=O)OCc1ccccc1)C(=O)OCCCCCCCC (centres undefined) | 11%
O=C(CCC(NC(=O)OCc1ccccc1)C(=O)OCCF)NC(CSc1ccc([N+](=O)[O-])cc1[N+](=O)[O-])C(=O)NCC(=O)OCCF (centres undefined) | 26%

tested on: Trypanosoma cruzi; assay: as §1; assay type: functional; conditions: not given; method in brief: as §2

Compound | Inhibition
CCCCCCOC(=O)CNC(=O)C(CSc1ccc([N+](=O)[O-])cc1[N+](=O)[O-])NC(=O)CCC(NC(=O)OCc1ccccc1)C(=O)OCCCCCC (centres undefined) | 36%
O=C(CCC(NC(=O)OCc1ccccc1)C(=O)OCCF)NC(CSc1ccc([N+](=O)[O-])cc1[N+](=O)[O-])C(=O)NCC(=O)OCCF (centres undefined) | 8%
O=C(CCC(NC(=O)OCc1ccccc1)C(=O)OCCCCl)NC(CSc1ccc([N+](=O)[O-])cc1[N+](=O)[O-])C(=O)NCC(=O)OCCCCl (centres undefined) | 35%

species: Homo sapiens; assay: Compound was evaluated for its inhibitory activity against KBcells; assay type: functional; conditions: not given
Method in brief: (§3)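 KB cells (human oral pharyngeal carcinoma) grown in RPMI with 10% calf foetal serum at 37 °C, 5% CO2 in humidified air. Exposed to compound for 3 days under the same conditions, then viability read by Alamar Blue assay; ED50 reported.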

Compound | ED50
CCCCCOC(=O)CNC(=O)C(CSc1ccc([N+](=O)[O-])cc1[N+](=O)[O-])NC(=O)CCC(NC(=O)OCc1ccccc1)C(=O)OCCCCC (centres undefined) | > 300 µM

tested on: not listed separately; assay: Relative toxicity was evaluated as ED50 for KB cell line to that of ED50 for T.B. brucei; assay type: organism-based; conditions: trypanosoma brucei brucei, KB cells versus Trypanosoma brucei brucei; read-out: Relative toxicity
Method in brief: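 Ratio of ED50 against KB cells to ED50 against T. b. brucei bloodstream forms, each from the 3-day Alamar Blue assays.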

Compound | selectivity ratio
CCCCCCOC(=O)CNC(=O)C(CSc1ccc([N+](=O)[O-])cc1[N+](=O)[O-])NC(=O)CCC(NC(=O)OCc1ccccc1)C(=O)OCCCCCC (centres undefined) | 18.8
CCCCCOC(=O)CNC(=O)C(CSc1ccc([N+](=O)[O-])cc1[N+](=O)[O-])NC(=O)CCC(NC(=O)OCc1ccccc1)C(=O)OCCCCC (centres undefined) | 789
O=C(CCC(NC(=O)OCc1ccccc1)C(=O)OCCF)NC(CSc1ccc([N+](=O)[O-])cc1[N+](=O)[O-])C(=O)NCC(=O)OCCF (centres undefined) | 0.99
O=C(CCC(NC(=O)OCc1ccccc1)C(=O)OCCCCl)NC(CSc1ccc([N+](=O)[O-])cc1[N+](=O)[O-])C(=O)NCC(=O)OCCCCl (centres undefined) | 0.8

tested on: Trypanosoma brucei brucei; assay: Inhibitory activity against Trypanosoma brucei; assay type: functional; conditions: read-out: ED50 (the source's name)
Method in brief: (§4)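 T. b. brucei S427 bloodstream trypomastigotes kept in HMI-18 with 20% heat-inactivated FCS at 37 °C, 5% CO2. Parasites at 2 × 10^5/mL were mixed 1:1 with compound, run in triplicate as a 3-fold dilution series from 30 μM top. Incubated 3 days at 37 °C; Alamar Blue read-out on day 3 gave ED50. Pentamidine positive control.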

EC50 | Compound
5.8 µM | CCCCCCOC(=O)CNC(=O)C(CSc1ccc([N+](=O)[O-])cc1[N+](=O)[O-])NC(=O)CCC(NC(=O)OCc1ccccc1)C(=O)OCCCCCC (centres undefined)
10.3 µM | CCCCOC(=O)C(CCC(=O)NC(CSc1ccc([N+](=O)[O-])cc1[N+](=O)[O-])C(=O)NCC(=O)O)NC(=O)OCc1ccccc1 (centres undefined)
0.38 µM | CCCCCOC(=O)CNC(=O)C(CSc1ccc([N+](=O)[O-])cc1[N+](=O)[O-])NC(=O)CCC(NC(=O)OCc1ccccc1)C(=O)OCCCCC (centres undefined)
21.8 µM | O=C(CCC(NC(=O)OCc1ccccc1)C(=O)OCCF)NC(CSc1ccc([N+](=O)[O-])cc1[N+](=O)[O-])C(=O)NCC(=O)OCCF (centres undefined)
1.05 µM | O=C(CCC(NC(=O)OCc1ccccc1)C(=O)OCCCCl)NC(CSc1ccc([N+](=O)[O-])cc1[N+](=O)[O-])C(=O)NCC(=O)OCCCCl (centres undefined)

tested on: Leishmania donovani; assay: Inhibitory activity against Leishmania donovani; assay type: functional; conditions: read-out: ED50 (the source's name)
Method in brief: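 Starch-elicited peritoneal macrophages from female CD1 mice were plated at 4 × 10^4/well in RPMI-1640 with 10% HIFCS. After 24 h they were infected at 10:1 with L. donovani amastigotes (MHOM/ET/67/L82, hamster-passaged). Drug was given as a 3-fold dilution series in quadruplicate for 5 days. Activity was scored as the percentage of macrophages cleared of amastigotes. Sodium stibogluconate control.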

Compound | EC50
CCCCCCOC(=O)CNC(=O)C(CSc1ccc([N+](=O)[O-])cc1[N+](=O)[O-])NC(=O)CCC(NC(=O)OCc1ccccc1)C(=O)OCCCCCC (centres undefined) | > 30 µM
CCCCCOC(=O)CNC(=O)C(CSc1ccc([N+](=O)[O-])cc1[N+](=O)[O-])NC(=O)CCC(NC(=O)OCc1ccccc1)C(=O)OCCCCC (centres undefined) | > 30 µM
O=C(CCC(NC(=O)OCc1ccccc1)C(=O)OCCF)NC(CSc1ccc([N+](=O)[O-])cc1[N+](=O)[O-])C(=O)NCC(=O)OCCF (centres undefined) | > 30 µM
O=C(CCC(NC(=O)OCc1ccccc1)C(=O)OCCCCl)NC(CSc1ccc([N+](=O)[O-])cc1[N+](=O)[O-])C(=O)NCC(=O)OCCCCl (centres undefined) | > 30 µM

Continued, values first:

EC50 | Compound
> 30 µM | CCCCOC(=O)C(CCC(=O)NC(CSc1ccc([N+](=O)[O-])cc1[N+](=O)[O-])C(=O)NCC(=O)O)NC(=O)OCc1ccccc1 (centres undefined)
> 30 µM | CCCCCCCCOC(=O)CNC(=O)C(CSc1ccc([N+](=O)[O-])cc1[N+](=O)[O-])NC(=O)CCC(NC(=O)OCc1ccccc1)C(=O)OCCCCCCCC (centres undefined)

tested on: Trypanosoma cruzi; assay: Evaluated for its inhibitory activity against Trypanosoma cruzi; assay type: functional; conditions: read-out: ED50 (the source's name)
Method in brief: (§5)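 Starch-elicited female CD1 mouse peritoneal macrophages (4 × 10^4/well, RPMI-1640, 10% HIFCS) were infected after 24 h at 5:1 with T. cruzi Y trypomastigotes derived from MDCK cultures. Drug was applied as a 3-fold dilution series in quadruplicate for 3 days. Activity was the percentage of macrophages cleared of amastigotes. Nifurtimox control.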

EC50 | Compound
> 30 µM | CCCCCCOC(=O)CNC(=O)C(CSc1ccc([N+](=O)[O-])cc1[N+](=O)[O-])NC(=O)CCC(NC(=O)OCc1ccccc1)C(=O)OCCCCCC (centres undefined)
> 30 µM | CCCCOC(=O)C(CCC(=O)NC(CSc1ccc([N+](=O)[O-])cc1[N+](=O)[O-])C(=O)NCC(=O)O)NC(=O)OCc1ccccc1 (centres undefined)
6.7 µM | CCCCCOC(=O)CNC(=O)C(CSc1ccc([N+](=O)[O-])cc1[N+](=O)[O-])NC(=O)CCC(NC(=O)OCc1ccccc1)C(=O)OCCCCC (centres undefined)
> 30 µM | O=C(CCC(NC(=O)OCc1ccccc1)C(=O)OCCF)NC(CSc1ccc([N+](=O)[O-])cc1[N+](=O)[O-])C(=O)NCC(=O)OCCF (centres undefined)
> 30 µM | O=C(CCC(NC(=O)OCc1ccccc1)C(=O)OCCCCl)NC(CSc1ccc([N+](=O)[O-])cc1[N+](=O)[O-])C(=O)NCC(=O)OCCCCl (centres undefined)

tested on: not listed separately; assay: Evaluated for its inhibitory activity against KB cells; assay type: functional; conditions: Homo sapiens, read-out: ED50 (the source's name); method in brief: as §3

EC50 | Compound
109 µM | CCCCCCOC(=O)CNC(=O)C(CSc1ccc([N+](=O)[O-])cc1[N+](=O)[O-])NC(=O)CCC(NC(=O)OCc1ccccc1)C(=O)OCCCCCC (centres undefined)
95.3 µM | CCCCCCCCOC(=O)CNC(=O)C(CSc1ccc([N+](=O)[O-])cc1[N+](=O)[O-])NC(=O)CCC(NC(=O)OCc1ccccc1)C(=O)OCCCCCCCC (centres undefined)
15.2 µM | O=C(CCC(NC(=O)OCc1ccccc1)C(=O)OCCF)NC(CSc1ccc([N+](=O)[O-])cc1[N+](=O)[O-])C(=O)NCC(=O)OCCF (centres undefined)
0.39 µM | O=C(CCC(NC(=O)OCc1ccccc1)C(=O)OCCCCl)NC(CSc1ccc([N+](=O)[O-])cc1[N+](=O)[O-])C(=O)NCC(=O)OCCCCl (centres undefined)

tested on: Trypanosoma brucei brucei; assay: Compound was evaluated for its inhibitory activity against Trypanosoma brucei; NA= not active at 30 umol; assay type: functional, organism-based; conditions: not given; method in brief: as §4

Compound | NA
CCCCCCCCOC(=O)CNC(=O)C(CSc1ccc([N+](=O)[O-])cc1[N+](=O)[O-])NC(=O)CCC(NC(=O)OCc1ccccc1)C(=O)OCCCCCCCC (centres undefined) | not active at 30 umol

tested on: not listed separately; assay: Partition coefficient (logP); assay type: physicochemical; conditions: octanol/water

Compound | logP
CCCCCCOC(=O)CNC(=O)C(CSc1ccc([N+](=O)[O-])cc1[N+](=O)[O-])NC(=O)CCC(NC(=O)OCc1ccccc1)C(=O)OCCCCCC (centres undefined) | 7.02
CCCCCOC(=O)CNC(=O)C(CSc1ccc([N+](=O)[O-])cc1[N+](=O)[O-])NC(=O)CCC(NC(=O)OCc1ccccc1)C(=O)OCCCCC (centres undefined) | 6.04
O=C(CCC(NC(=O)OCc1ccccc1)C(=O)OCCF)NC(CSc1ccc([N+](=O)[O-])cc1[N+](=O)[O-])C(=O)NCC(=O)OCCF (centres undefined) | 2.97
O=C(CCC(NC(=O)OCc1ccccc1)C(=O)OCCCCl)NC(CSc1ccc([N+](=O)[O-])cc1[N+](=O)[O-])C(=O)NCC(=O)OCCCCl (centres undefined) | 4.58

Continued, values first:

logP | Compound
2.8 | CCCCOC(=O)C(CCC(=O)NC(CSc1ccc([N+](=O)[O-])cc1[N+](=O)[O-])C(=O)NCC(=O)O)NC(=O)OCc1ccccc1 (centres undefined)
8.99 | CCCCCCCCOC(=O)CNC(=O)C(CSc1ccc([N+](=O)[O-])cc1[N+](=O)[O-])NC(=O)CCC(NC(=O)OCc1ccccc1)C(=O)OCCCCCCCC (centres undefined)

tested on: Trypanosoma cruzi; assay: Evaluated for its inhibitory activity against Trypanosoma cruzi; NA= not active at 30 umol; assay type: functional, organism-based; conditions: not given; method in brief: as §5

Compound | Activity against T. cruzi
CCCCCCCCOC(=O)CNC(=O)C(CSc1ccc([N+](=O)[O-])cc1[N+](=O)[O-])NC(=O)CCC(NC(=O)OCc1ccccc1)C(=O)OCCCCCCCC (centres undefined) | not active at 30 umol
